Assay results taken from ChEMBL document CHEMBL1909519, “L-Proline anchored multicomponent synthesis of novel pyrido[2,3-a]carbazoles; investigation of in vitro antimicrobial, antioxidant, cytotoxicity and structure activity relationship studies” (Eur J Med Chem, 2011).
In brackets after ≈: the same amount, converted by molar mass. Activity calls are given as the source filed them. The calls are words filed in the database; no cut-off is given here.

Experiments:
[1] = system: Candida albicans; assay: Antifungal activity against Candida albicans at 50 ug/ml after 48 hrs by agar disk diffusion assay; format: functional; details: read-out: DIZ
Summary of the method: (§1)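 Fungal isolates (PSG Hospital, Coimbatore) grown on Sabouraud dextrose agar; agar well diffusion with compounds in DMSO at 0 (control), 25, 50, 75, 100. DMSO negative control, fluconazole ([…]) positive control. Plates held 28 ± 2 °C for 48 h; zone of inhibition diameter recorded in mm.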

[2] = Cytotoxicity against human SK-MEL-12 cells up to 50 ug/ml after 48 hrs by SRB assay; format: functional, cell-based
Summary of the method: (§2)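 Cells in RPMI-1640 with 10% heat-inactivated FBS, 1 mM NaHCO3, 2 mM L-glutamine, 37 °C, 5% CO2; seeded (B16F10 5 × 10⁴ cells/mL, others 1 × 10⁵ cells/mL), 24 h, then compounds in DMSO at 1.56–50 for 48 h, triplicate wells. TCA fixation, SRB staining 30 min, tris extraction, OD 520 nm; IC50 by linear regression, mean ± SD of three independent experiments; cisplatin positive control.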

[3] = system: Aspergillus niger; assay: Antifungal activity against Aspergillus niger at 50 ug/ml after 48 hrs by agar disk diffusion assay; format: functional; details: read-out: DIZ; summary of the method: as §1
[4] = system: Klebsiella pneumoniae; assay: Antibacterial activity against Klebsiella pneumoniae at 50 ug/ml after 24 hrs by agar disk diffusion assay; format: functional; details: read-out: DIZ
Summary of the method: (§3)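 Gram-negative clinical isolates (PSG Hospital, Coimbatore) tested by agar well diffusion on nutrient agar. Compounds dissolved in DMSO at 0 (control), 25, 50, 75, 100; DMSO was the negative control and ciprofloxacin ([…]) the positive control. Incubation 37 ± 2 °C for 24 h, then inhibition zone diameter measured in mm.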

[5] = system: Enterococcus faecalis; assay: Antibacterial activity against Enterococcus faecalis after 24 hrs by agar disk diffusion assay; format: functional
Summary of the method: (§4)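 Agar well diffusion on nutrient agar against Gram-positive clinical isolates (PSG Hospital, Coimbatore). Compounds in DMSO tested at 0 (control), 25, 50, 75, 100; DMSO as solvent and negative control; ciprofloxacin ([…]) as positive control. Plates incubated 37 ± 2 °C, 24 h; zone of inhibition diameter read in mm.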

[6] = system: Aspergillus niger; assay: Antifungal activity against Aspergillus niger after 48 hrs by agar disk diffusion assay; format: functional; summary of the method: as §1
[7] = system: Radical scavenging activity; assay: Antioxidant activity assessed as DPPH radical scavenging activity upto 600 mg/ml after 30 mins by micro plate reader; format: functional
Summary of the method: (§5)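 DPPH assay: various compound concentrations brought to volume with ethanol, mixed with 0.1 mM ethanolic DPPH alongside vitamin C standard; shaken 30 min at 24 °C, absorbance read at 517 nm; concentration giving 50% decrease determined.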

[8] = system: A549; assay: Cytotoxicity against human A549 cells up to 50 ug/ml after 48 hrs by SRB assay; format: functional, cell-based; summary of the method: as §2
[9] = system: Candida albicans; assay: Antifungal activity against Candida albicans after 48 hrs by agar disk diffusion assay; format: functional; summary of the method: as §1
[10] = system: Escherichia coli; assay: Antibacterial activity against Escherichia coli at 50 ug/ml after 24 hrs by agar disk diffusion assay; format: functional; details: read-out: DIZ; summary of the method: as §3
[11] = system: HCT-15; assay: Cytotoxicity against human HCT15 cells after 48 hrs by SRB assay; format: functional, cell-based; details: HCT-15, 48 h; summary of the method: as §2
[12] = system: Staphylococcus aureus; assay: Antibacterial activity against Staphylococcus aureus after 24 hrs by agar disk diffusion assay; format: functional; summary of the method: as §4
[13] = system: Enterococcus faecalis; assay: Antibacterial activity against Enterococcus faecalis at 50 ug/ml after 24 hrs by agar disk diffusion assay; format: functional; details: read-out: DIZ; summary of the method: as §4
[14] = system: B16-F10; assay: Cytotoxicity against mouse B16F10 cells after 48 hrs by SRB assay; format: functional, cell-based; details: B16-F10, 48 h; summary of the method: as §2
[15] = system: Klebsiella pneumoniae; assay: Antibacterial activity against Klebsiella pneumoniae after 24 hrs by agar disk diffusion assay; format: functional; summary of the method: as §3
[16] = system: Escherichia coli; assay: Antibacterial activity against Escherichia coli after 24 hrs by agar disk diffusion assay; format: functional; summary of the method: as §3
[17] = system: Staphylococcus aureus; assay: Antibacterial activity against Staphylococcus aureus at 50 ug/ml after 24 hrs by agar disk diffusion assay; format: functional; details: read-out: DIZ; summary of the method: as §4
[18] = system: SK-OV-3; assay: Cytotoxicity against human SKOV3 cells up to 50 ug/ml after 48 hrs by SRB assay; format: functional, cell-based; summary of the method: as §2
[19] = system: Escherichia coli; assay: Antibacterial activity against Escherichia coli at 30 ug/ml after 24 hrs by agar disk diffusion assay; details: read-out: DIZ
[20] = system: Staphylococcus aureus; assay: Antibacterial activity against Staphylococcus aureus at 30 ug/ml after 24 hrs by agar disk diffusion assay; details: read-out: DIZ
[21] = system: Klebsiella pneumoniae; assay: Antibacterial activity against Klebsiella pneumoniae at 30 ug/ml after 24 hrs by agar disk diffusion assay; details: read-out: DIZ
[22] = system: Enterococcus faecalis; assay: Antibacterial activity against Enterococcus faecalis at 30 ug/ml after 24 hrs by agar disk diffusion assay; details: read-out: DIZ
[23] = system: Aspergillus niger; assay: Antifungal activity against Aspergillus niger at 30 ug/ml after 48 hrs by agar disk diffusion assay; format: functional; details: read-out: DIZ
Summary of the method: (§6)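 Agar well diffusion on Sabouraud dextrose agar; fungal strains obtained from a hospital. Compounds dissolved in DMSO, with DMSO as negative control and fluconazole ([…]) as positive control. Plates incubated at 28 ± 2 °C for 48 h. Activity taken as the diameter of the inhibition zone, in mm.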

[24] = system: Candida albicans; assay: Antifungal activity against Candida albicans AT 30 ug/ml after 48 hrs by agar disk diffusion assay; format: functional; details: read-out: DIZ; summary of the method: as §6
[25] = system: Escherichia coli; assay: Antibacterial activity against Escherichia coli at 100 ug/ml after 24 hrs by agar disk diffusion assay; format: functional; details: read-out: DIZ; summary of the method: as §3
[26] = system: Radical scavenging activity; assay: Antioxidant activity assessed as DPPH radical scavenging activity after 30 mins by micro plate reader; format: functional; summary of the method: as §5
[27] = system: Enterococcus faecalis; assay: Antibacterial activity against Enterococcus faecalis at 100 ug/ml after 24 hrs by agar disk diffusion assay; format: functional; details: read-out: DIZ; summary of the method: as §4
[28] = system: HCT-15; assay: Cytotoxicity against human HCT15 cells up to 50 ug/ml after 48 hrs by SRB assay; format: functional, cell-based; summary of the method: as §2
[29] = system: B16-F10; assay: Cytotoxicity against mouse B16F10 cells up to 50 ug/ml after 48 hrs by SRB assay; format: functional, cell-based; summary of the method: as §2
[30] = system: Staphylococcus aureus; assay: Antibacterial activity against Staphylococcus aureus at 100 ug/ml after 24 hrs by agar disk diffusion assay; format: functional; details: read-out: DIZ; summary of the method: as §4
[31] = system: Klebsiella pneumoniae; assay: Antibacterial activity against Klebsiella pneumoniae at 100 ug/ml after 24 hrs by agar disk diffusion assay; format: functional; details: read-out: DIZ; summary of the method: as §3
[32] = system: Aspergillus niger; assay: Antifungal activity against Aspergillus niger at 100 ug/ml after 48 hrs by agar disk diffusion assay; format: functional; details: read-out: DIZ; summary of the method: as §1
[33] = system: Candida albicans; assay: Antifungal activity against Candida albicans at 100 ug/ml after 48 hrs by agar disk diffusion assay; format: functional; details: read-out: DIZ; summary of the method: as §1

Compound	IC50 [2]	MIC [5] [µg/mL]	MIC [6] [µg/mL]	IC50 [8]	MIC [9] [µg/mL]	MIC [12] [µg/mL]	MIC [15] [µg/mL]	MIC [16] [µg/mL]	IC50 [18]	other results
Cc1ccc2[nH]c3c(c2c1)CCc1c-3nc(N)c(C#N)c1-c1ccc(N(C)C)cc1	Not Active	50 (≈ 127 µM)	> 100	Not Active	> 100	50 (≈ 127 µM)	50 (≈ 127 µM)	50 (≈ 127 µM)	Not Active	zone of inhibition at 50 µg/mL [1]: 9 mm; zone of inhibition at 50 µg/mL [3]: 5 mm; zone of inhibition at 50 µg/mL [4]: 18 mm; Activity [7]: inactive; zone of inhibition at 50 µg/mL [10]: 17 mm; IC50 [11]: 43.5 µg/mL (≈ 111 µM); zone of inhibition at 50 µg/mL [13]: 19 mm; IC50 [14]: 34.6 µg/mL (≈ 87.9 µM); zone of inhibition at 50 µg/mL [17]: 17 mm
O=C(O)c1cn(C2CC2)c2cc(N3CCNCC3)c(F)cc2c1=O [CIPROFLOXACIN]		12.5 (≈ 37.7 µM)				12.5 (≈ 37.7 µM)	12.5 (≈ 37.7 µM)	12.5 (≈ 37.7 µM)		zone of inhibition at 30 µg/mL [19]: 27 mm; zone of inhibition at 30 µg/mL [20]: 28 mm; zone of inhibition at 30 µg/mL [21]: 30 mm; zone of inhibition at 30 µg/mL [22]: 29 mm
OC(Cn1cncn1)(Cn1cncn1)c1ccc(F)cc1F [FLUCONAZOLE]			12.5 (≈ 40.8 µM)		12.5 (≈ 40.8 µM)					zone of inhibition at 30 µg/mL [23]: 19 mm; zone of inhibition at 30 µg/mL [24]: 22 mm
CCOC(=O)c1c(N)nc2c(c1-c1ccccc1)CCc1c-2[nH]c2ccc(C)cc12	Not Active	100 (≈ 252 µM)	> 100	Not Active	> 100	100 (≈ 252 µM)	100 (≈ 252 µM)	100 (≈ 252 µM)	Not Active	zone of inhibition at 100 µg/mL [25]: 13 mm; IC50 [26]: 300.84 µg/mL (≈ 757 µM); zone of inhibition at 100 µg/mL [27]: 15 mm; IC50 [28]: Not Active; IC50 [29]: Not Active; zone of inhibition at 100 µg/mL [30]: 14 mm; zone of inhibition at 100 µg/mL [31]: 16 mm; zone of inhibition at 100 µg/mL [32]: 4 mm; zone of inhibition at 100 µg/mL [33]: 2 mm
